A selection: hits, their analogues and other compounds. The true share with any hit is near 2.4%.
MC4R barr agon: activates human MC4R beta-arrestin recruitment | U2OS MC4R beta-arrestin complementation, luminescence; percent of melanotan II response, DMSO zero | activation, % at 8.9 µM | hit rate 0.98% among 360,000;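 active = activation above a per-plate cutoff, the mean activation of sample wells on that plate plus 3 SD, cut at about 8% in these data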
OPRM1-OPRD1 inv: mu-delta opioid heterodimer inverse agonism. cell-based MOR-DOR heterodimer luminescence. inhibition, % at 9.3 µM. hit rate 0.21% among 340,000. AID 504357; in the data active = inhibition above about 22%, passing the limit was not always enough;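 note: 0% = cells with DMSO and 100% = wells without cells with DMSO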
Target sequence (P35372 whole entry, looked up): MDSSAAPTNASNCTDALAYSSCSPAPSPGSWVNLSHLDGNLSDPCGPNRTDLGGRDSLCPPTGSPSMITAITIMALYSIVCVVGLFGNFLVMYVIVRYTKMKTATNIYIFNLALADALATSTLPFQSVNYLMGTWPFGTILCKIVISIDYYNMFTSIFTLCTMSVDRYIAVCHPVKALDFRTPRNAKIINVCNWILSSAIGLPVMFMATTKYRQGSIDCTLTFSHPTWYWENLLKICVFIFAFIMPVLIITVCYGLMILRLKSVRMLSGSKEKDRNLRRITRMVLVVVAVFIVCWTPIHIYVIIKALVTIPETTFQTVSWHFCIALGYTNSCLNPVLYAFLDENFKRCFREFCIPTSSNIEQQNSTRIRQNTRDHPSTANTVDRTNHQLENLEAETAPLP
Target sequence (P41143 whole entry, looked up): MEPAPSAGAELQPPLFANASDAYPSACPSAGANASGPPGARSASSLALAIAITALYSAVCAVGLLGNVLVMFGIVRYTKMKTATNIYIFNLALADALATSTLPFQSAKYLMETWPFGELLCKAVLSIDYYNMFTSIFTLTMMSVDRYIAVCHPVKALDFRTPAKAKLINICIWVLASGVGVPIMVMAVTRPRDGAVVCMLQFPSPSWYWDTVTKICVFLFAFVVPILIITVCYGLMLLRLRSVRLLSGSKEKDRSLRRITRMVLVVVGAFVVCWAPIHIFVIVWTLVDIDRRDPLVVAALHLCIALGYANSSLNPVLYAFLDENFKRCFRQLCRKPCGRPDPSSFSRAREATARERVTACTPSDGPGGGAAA
HTR5A ag ctr: counter-screen for OPRM1-OPRD1 agonists: human HTR5A agonism | HTR5A agonist assay, luminescence, cell-based | activation, % at 9.3 µM | hit rate 0.61% among 340,000 | AID 504692; in the data active = activation mostly above about 9.5%, no sharp cut-off; inactive = mostly below about 7.6%;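 note: 0% = cells with vehicle only and 100% = reference agonist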
MC4R antagonist: human MC4R antagonism in cAMP assay; inhibition, % at 6.5 µM; MC4R-expressing cells, MTII-stimulated cAMP, LANCE TR-FRET; P32245; hit rate 0.48% among 360,000; AID 540295;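 active = inhibition above its plate's cutoff, the mean of tested wells on that plate plus 3 SD, cut at about 29% in these data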;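 note: 0% = Melanotan II alone and 100% = Melanotan II plus saturating MCL0020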
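Test system: U2OS cells stably expressing human melanocortin 4 receptor (MC4R); also added: Melanotan II challenge; compound: 6.5 µM single dose; timing: 30-min compound preincubation, 1-h Melanotan II challenge, 1-h detection, room temperature; signal: Eu-cAMP/anti-cAMP TR-FRET, emission 671 nm; repeats: one well per compound, no replicates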
HTR5A inv ag: inverse agonist of human HTR5A in OPRM1-OPRD1 counter-screen; P47898; HTR5A cell line, luminescence, inverse agonism; inhibition, % at 9.3 µM; hit rate 0.083% among 340,000; AID 504634; in the data active = inhibition mostly above about 23%, no sharp cut-off; inactive = mostly below about 18%;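 note: 0% = cells with DMSO and 100% = no-cell wells with DMSO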
OPRM1-OPRD1 ag: OPRM1-OPRD1 heterodimerization agonism. activation, % at 9.3 µM. hit rate 0.3% among 340,000. cells, luminescence;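 note: 0% = vehicle-treated cells and 100% = reference agonist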
OPRM1-D1 ag cf: OPRM1-OPRD1 heterodimer agonism, confirmation; shares compounds with OPRM1-OPRD1 ag; cells, MOR-DOR heterodimerization, luminescence complementation; hit rate 45% among 830; AID 504904; activation, % at 9.3 µM;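 note: 0% = vehicle-treated cells and 100% = reference agonist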
HTR5A ag counter: activates human HTR5A in OPRM1-OPRD1 agonist counter-screen; shares compounds with OPRM1-OPRD1 ag; HTR5A agonist counterscreen, cell luminescence; activation, % at 9.3 µM; hit rate 8% among 830; in the data active = activation above about 17%;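 note: 0% = vehicle-treated cells and 100% = reference agonist response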
* = called active by the depositor. Cut-off read from the data, not from the text of the source, unless noted: active = activation above about 18%; inactive = the rest.

`OC(c1ccc(Cl)c(Cl)c1)c1ncc(-c2ccccc2F)[nH]1` (stereo not drawn) gave MC4R barr agon 1 and MC4R antagonist -2.
CC(=O)c1ccc(S(=O)(=O)NCc2ccc(C(=O)NCC(c3ccccc3)N(C)C)cc2)cc1 (stereo not drawn) was read as MC4R barr agon -1, OPRM1-OPRD1 inv -292, HTR5A ag ctr 4, MC4R antagonist -4, HTR5A inv ag -11, OPRM1-OPRD1 ag 55*, OPRM1-D1 ag cf 49* and HTR5A ag counter -4.
COc1ccc(CN2CCN(CC(O)Cn3c4ccccc4c4ccccc43)CC2)cc1 (stereo not drawn) was read as MC4R barr agon 9.5*, OPRM1-OPRD1 inv -105, HTR5A ag ctr -2, MC4R antagonist 12, HTR5A inv ag 6, OPRM1-OPRD1 ag 21*, OPRM1-D1 ag cf 24* and HTR5A ag counter -2.
Screening COc1cc(C(=O)Nc2ccc3c(c2)CCCN3C(=O)c2ccco2)c([N+](=O)[O-])cc1OC returned MC4R barr agon -2, OPRM1-OPRD1 inv 3, HTR5A ag ctr 2, MC4R antagonist 4, HTR5A inv ag 10 and OPRM1-OPRD1 ag -1.
Screening CC(C)c1ccccc1NC(=O)c1cccc(NC(=O)c2ccccc2)c1 returned MC4R barr agon -1, OPRM1-OPRD1 inv -293, HTR5A ag ctr -1, MC4R antagonist 17, HTR5A inv ag 8, OPRM1-OPRD1 ag 48*, OPRM1-D1 ag cf 8 and HTR5A ag counter 4.
Screening Cc1ccc(SCCN2CCC(O)CCC2=O)cc1 (stereo not drawn) returned MC4R barr agon -1, OPRM1-OPRD1 inv 3, HTR5A ag ctr -2, MC4R antagonist 2, HTR5A inv ag -12 and OPRM1-OPRD1 ag 0.
For COc1ccc(C(CNC(=O)c2cccc(NS(=O)(=O)c3ccc(C)c(F)c3)c2)N(C)C)cc1 (stereo not drawn) the results were MC4R barr agon -3, OPRM1-OPRD1 inv -363, HTR5A ag ctr -3, MC4R antagonist 6, HTR5A inv ag 7, OPRM1-OPRD1 ag 70*, OPRM1-D1 ag cf 1 and HTR5A ag counter -2.
`COc1ccc(N2CCN(C(=O)CN(c3ccc(OC)cc3)S(=O)(=O)c3ccccc3)CC2)cc1` gave MC4R barr agon -1, OPRM1-OPRD1 inv 17, HTR5A ag ctr -3, MC4R antagonist 12, HTR5A inv ag 8 and OPRM1-OPRD1 ag -3.
For COc1cc(CNc2ccc(O)cc2)cc(Br)c1OCc1ccccc1F the results were MC4R barr agon 3, OPRM1-OPRD1 inv -145, HTR5A ag ctr 2, MC4R antagonist -13, HTR5A inv ag -8, OPRM1-OPRD1 ag 28*, OPRM1-D1 ag cf 1 and HTR5A ag counter 0.
Cc1cc(=O)c(C(=O)O)nn1-c1cccc(C(F)(F)F)c1 was read as MC4R barr agon -1, OPRM1-OPRD1 inv 14, HTR5A ag ctr -2, MC4R antagonist 3, HTR5A inv ag 13 and OPRM1-OPRD1 ag -3.
Cc1nn(CC(=O)O)c(C)c1Cl was read as MC4R barr agon 2, OPRM1-OPRD1 inv 14, HTR5A ag ctr 8, MC4R antagonist 8, HTR5A inv ag -19 and OPRM1-OPRD1 ag -3.
For COc1cccc(-c2nc(NCc3ccco3)c3ccccc3n2)c1O the results were MC4R barr agon 18*, OPRM1-OPRD1 inv -128, HTR5A ag ctr 8, MC4R antagonist -13, HTR5A inv ag -12, OPRM1-OPRD1 ag 26*, OPRM1-D1 ag cf 10 and HTR5A ag counter 24*.
Cc1cc(NC(=O)CSc2ccc(-c3nc4cc(C)c(C)cc4[nH]3)cn2)no1 was read as MC4R barr agon 2, OPRM1-OPRD1 inv -106, HTR5A ag ctr 4, MC4R antagonist 4, HTR5A inv ag -12, OPRM1-OPRD1 ag 20*, OPRM1-D1 ag cf 1 and HTR5A ag counter 12.
For COc1ccc(CN2[C@@H](CC(C)=O)c3cc(C(F)(F)F)ccc3S2(=O)=O)cc1 the results were MC4R barr agon 0, OPRM1-OPRD1 inv -4, HTR5A ag ctr 7, MC4R antagonist 8, HTR5A inv ag 8 and OPRM1-OPRD1 ag 1.
For Cc1oc2c(C)c(O)ccc2c(=O)c1-c1cnn(-c2ccccc2)c1 the results were MC4R barr agon 29*, OPRM1-OPRD1 inv -80, HTR5A ag ctr 11, MC4R antagonist 3, HTR5A inv ag -31, OPRM1-OPRD1 ag 18*, OPRM1-D1 ag cf 17 and HTR5A ag counter -1.
COc1ccc(OC)c(N(CC(=O)Nc2cccnc2)S(=O)(=O)c2ccc(C)cc2)c1 was read as MC4R barr agon -1, OPRM1-OPRD1 inv -368, HTR5A ag ctr 5, MC4R antagonist 16, HTR5A inv ag -9, OPRM1-OPRD1 ag 65*, OPRM1-D1 ag cf 47* and HTR5A ag counter 0.
Cc1cc(C)n(CCCNC(=O)c2ccc(C)c(S(=O)(=O)N3CCOCC3)c2)n1 was read as MC4R barr agon -1, OPRM1-OPRD1 inv 1, HTR5A ag ctr -2, MC4R antagonist -2, HTR5A inv ag 4 and OPRM1-OPRD1 ag 0.
`COc1ccc(C(C)NC(=O)C2CCN(CCOc3ccc(Cl)cc3Cl)CC2)cc1OC` (stereo not drawn) gave MC4R barr agon 1 and MC4R antagonist -1.
For CCOC(=O)Cc1cc(=O)n2[nH]c(-c3ccc(Cl)cc3)cc2n1 the results were MC4R barr agon 1, OPRM1-OPRD1 inv -10, HTR5A ag ctr 3, MC4R antagonist -1, HTR5A inv ag -8 and OPRM1-OPRD1 ag 2.
Screening COc1ccc(CC(=O)NCC(c2ccc(OC)cc2)N(C)C)cc1 (stereo not drawn) returned MC4R barr agon -1, OPRM1-OPRD1 inv -160, HTR5A ag ctr -1, MC4R antagonist 8, HTR5A inv ag 3, OPRM1-OPRD1 ag 31*, OPRM1-D1 ag cf 3 and HTR5A ag counter 1.
`O=C1N(c2ccccc2C(F)(F)F)O[C@@]1(c1ccccc1)C1CCCCC1` gave MC4R barr agon 1, OPRM1-OPRD1 inv 12, HTR5A ag ctr 4, MC4R antagonist -6, HTR5A inv ag -21 and OPRM1-OPRD1 ag -3.
COc1cc(C(=O)N(CCc2ccccc2)C2=CC3CCC(C2)N3C)cc(OC)c1OC (stereo not drawn) was read as MC4R barr agon 1, OPRM1-OPRD1 inv -75, HTR5A ag ctr -5, MC4R antagonist 23, HTR5A inv ag 11, OPRM1-OPRD1 ag 18*, OPRM1-D1 ag cf 0 and HTR5A ag counter 0.
O=C(Nc1ccc(S(=O)(=O)N2CCOCC2)cc1)C1CCN(S(=O)(=O)c2ccccc2)CC1 was read as MC4R barr agon 1, OPRM1-OPRD1 inv 10, HTR5A ag ctr -4, MC4R antagonist 2, HTR5A inv ag -6 and OPRM1-OPRD1 ag -2.

Screening results from PubChem.
